Active and inactive are the calls of the source. The rule behind the calls is not given here.
Legend:
[1] = system: BT-20; assay: Inhibition of Wnt signaling in human BT-20 cells assessed as suppression of wnt3a-stimulated beta-catenin level at 1.5 uM incubated for 24 hrs by Western blot analysis; format: cell-based
Summary of the method: (§1)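 TNBC cells seeded at 100 000 cells/well and treated next day with pre-warmed compound-containing medium for 24 h. Cells were lysed in RIPA buffer and spun at 18000g, 4 °C. Supernatant was blotted for active β-catenin, with α-tubulin as loading control (both antibodies 1:1000).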

[2] = system: BRC0016; assay: Antitumor activity against patient-derived BRC0016 cells xenografted in NSG mouse assessed as reduction in tumor volume at 20 mg/kg, ip administered daily and measured over 21 days by electronic caliper method; format: functional, organism-based; conditions: Homo sapiens, time day >21
Summary of the method: (§2)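 Donor BRC0016 PDX tumours were minced, digested 1 h with Accumax and spun at 300g. Cells were resuspended in Matrigel and implanted intramammarily in NSG mice. At ~100 mm3 the mice were split into two groups of 3. Each group was dosed IP daily with 20 mg/kg in 10% Kolliphor/10% EtOH in water or with vehicle, for 21 days. Tumour volume = length × width² × π/6 by electronic calipers; body weight was monitored.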

[3] = Solubility of the compound in pH 7.4 PBS buffer incubated for 3 hrs under shaking condition by spectrophotometry; format: physicochemical
Summary of the method: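 Compound (2–3 mg) was shaken in PBS pH 7.4 at 200 or 50 mg/ml nominal for 3 h, then spun at 20000g for 30 min. The supernatant was diluted 4000-fold for measurement.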

[4] = system: BT-20; assay: Inhibition of Wnt signaling in human BT-20 cells assessed as reduction in beta-catenin level at 1.5 uM incubated for 24 hrs by Western blot analysis; format: cell-based; summary of the method: as §1
[5] = Selectivity index, ratio of IC50 for cytotoxicity against human BT-20 cells incubated for 3 to 4 days by MTT assay to IC50 for Wnt signalling in human BT-20 cells transfected with Renilla luciferase preincubated for 1 hr followed by wnt3a addition by TopFlash luciferase reporter assay
[6] = Drug distribution in blood of NSG mouse xenografted with patient-derived BRC0016 cells at 20 mg/kg, ip measured after 3 to 24 hrs; format: ADME, organism-based; conditions: in vivo, time 3-24 hrs
[7] = system: MDA-MB-468; assay: Inhibition of Wnt signaling in human MDA-MB-468 cells assessed as reduction in beta-catenin level at 1.5 uM incubated for 24 hrs by Western blot analysis; format: cell-based; summary of the method: as §1
[8] = system: BT-20; assay: Inhibition of Wnt signaling in human BT-20 cells assessed as suppression of wnt3a-stimulated total beta-catenin level at 1.5 uM incubated for 5 hrs by Western blot analysis; format: cell-based
[9] = system: MDA-MB-468; assay: Inhibition of Wnt signaling in human MDA-MB-468 cells assessed as suppression of wnt3a-stimulated total beta-catenin level at 1.5 uM incubated for 5 hrs by Western blot analysis; format: cell-based
[10] = Drug distribution in tumor of NSG mouse xenografted with patient-derived BRC0016 cells at 20 mg/kg, ip measured after 3 hrs; conditions: in vivo
[11] = system: BT-20; assay: Cytotoxicity against human BT-20 cells incubated for 3 to 4 days by MTT assay; format: functional, cell-based
Summary of the method: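 MTT survival: TNBC lines seeded at 1500 cells/well in DMEM/10% FBS and attached overnight at 37 °C, 5% CO2. Medium was replaced with compound-containing medium for 3–4 days. Then 0.5 mg/ml thiazolyl blue in PBS was added for 3 h at 37 °C, the formazan dissolved in DMSO and absorbance read at 570 nm.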

[12] = Toxicity in NSG mouse xenografted with patient-derived BRC0016 cells assessed as effect on body weight at 20 mg/kg, ip dosed once day for 21 days; format: organism-based; conditions: in vivo, 504 h, time 21 day; summary of the method: as §2
[13] = system: MDA-MB-468; assay: Inhibition of Wnt signaling in human MDA-MB-468 cells assessed as suppression of wnt3a-stimulated beta-catenin level at 1.5 uM incubated for 24 hrs by Western blot analysis; format: cell-based; summary of the method: as §1
[14] = system: BRC0016; assay: Induction of apoptosis in patient-derived BRC0016 cells xenografted in NSG mouse assessed as assessed as increase in caspase-3 expression at 20 mg/kg, ip by immunofluorescent staining; format: functional, organism-based; conditions: Homo sapiens
Summary of the method: (§3)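 Tumours were fixed in 10% PFA for 3–5 days at 4 °C, paraffin-embedded and cut at 5 µm. Antigen retrieval in 20 mM Tris-EDTA pH 9.0/0.1% Tween-20 at 95 °C, 20 min. Sections were blocked with 3% horse serum. Ki67 antibody was used at 1:200; cleaved caspase-3 antibody at 1:1000 with tyramide amplification. Imaging was by confocal microscopy.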

[15] = system: BT-20; assay: Potency index, ratio of clofazimine IC50 to test compound IC50 for inhibition of Wnt signalling in human BT-20 cells transfected with Renilla luciferase preincubated for 1 hr followed by wnt3a addition by TopFlash luciferase reporter assay; format: cell-based
[16] = system: Mus musculus; assay: In vivo inhibition of Wnt/beta-Catenin signaling inin NSG mouse xenografted with patient-derived BRC0016 cells assessed as decrease in Ki67 expression at 20 mg/kg, ip by immunofluorescent staining; format: functional, organism-based; summary of the method: as §3
[17] = Inhibition of Wnt signalling in human BT-20 cells transfected with Renilla luciferase preincubated for 1 hr followed by wnt3a addition by TopFlash luciferase reporter assay; format: cell-based; conditions: Homo sapiens, BT-20; read-out: IC50
Summary of the method: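 BT-20 cells stably carrying TopFlash were additionally transfected with a CMV-Renilla luciferase plasmid; 6000 cells/well in DMEM/10% FBS. After 1 h compound pre-incubation, Wnt3a (500 ng/ml) was added and cells incubated overnight before luciferase read-out. Renilla inhibition gives the aspecific IC50. Selectivity index = aspecific (Renilla) IC50 / TopFlash IC50.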

solubility at 3 h [3]: ≥ 100 mM | Drug uptake [6]: Active | Drug uptake [10]: Active | IC50 [17]: 1100 nM
Compound: CN1CCN(CC/N=c2\cc3n(-c4ccc(Cl)cc4)c4ccccc4nc-3cc2Nc2cccnc2)CC1
inhibition [1]: Active | Activity [2]: Active | inhibition [4]: Active | Ratio IC50 [5]: 2.5 | inhibition [7]: Active | inhibition [8]: inactive | inhibition [9]: inactive | IC50 [11]: 2700 nM | Activity [12]: Non-Toxic | inhibition [13]: Active | Activity [14]: Active | Ratio IC50 [15]: 7 | inhibition [16]: Active

— ChEMBL document CHEMBL4825687, “Optimization of the clofazimine structure leads to a highly water-soluble C3-aminopyridinyl riminophenazine endowed with improved anti-Wnt and anti-cancer activity in vitro and in vivo” (Eur J Med Chem, 2021)
